Screening results as filed in PubChem BioAssay.
This is a sample that favours compounds with a hit; in the whole collection about 3.5% have one here.
RGS4 act: RGS4 potentiators or activators, primary screen, cell-based, HEK293 M3R inducible RGS4, calcium flux. carbachol calcium flux Fluo4; stronger effect = lower value. B-score at 10 µM. 310,000 tested, 0.92% active. AID 463111, 2010;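 active = B-score of the integrated calcium signal more than 4 SD below the library mean, with starting fluorescence not abnormally high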;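 also: negative B-score means reduced calcium response which marks RGS4 activation or potentiation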
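test system = M3R-expressing HEK293 line, RGS4 induced by doxycycline | probe or stimulus = carbachol at ECmax as muscarinic agonist stimulus | timing = dye loading 30 min 37 °C, buffer rest 30 min RT | signal = calcium dye Fluo4 fluorescence | evaluation = B score from integrated fluorescence ratio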
MrgX1 ag: agonists of human MrgX1 receptor, primary screen, HEK293 cells, Fluo-4 calcium flux; 310,000 tested, 0.44% active; Mas-related G-protein coupled receptor member X1 (Homo sapiens), Q96LB2; Fluo-4 calcium fluorescence, agonist mode; stronger effect = higher value; B-score at 10 µM; AID 588627, 2011;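 active = calcium response B-score plate-corrected fluorescence ratio at least 3 library SD, with starting fluorescence B-score inside 5 SD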
Target sequence (Q96LB2 whole entry, looked up): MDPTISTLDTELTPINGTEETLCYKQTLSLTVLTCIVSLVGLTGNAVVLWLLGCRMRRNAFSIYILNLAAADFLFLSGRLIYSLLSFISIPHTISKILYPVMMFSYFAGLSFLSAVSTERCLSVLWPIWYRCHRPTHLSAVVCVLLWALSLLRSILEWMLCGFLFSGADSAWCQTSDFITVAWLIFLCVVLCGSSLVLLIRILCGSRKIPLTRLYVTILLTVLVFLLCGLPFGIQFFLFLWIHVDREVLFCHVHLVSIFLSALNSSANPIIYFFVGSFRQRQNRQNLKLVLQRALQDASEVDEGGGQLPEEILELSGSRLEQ
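Material: MrgX1-expressing HEK293 cells; input: 15,000 cells per well; doses: test compound given as first of three sequential additions; schedule: overnight plating before 1 h dye loading; technique: Fluo-4 NW calcium-flux fluorescence, kinetic read; evaluation: baseline-normalised fluorescence change ratio, B-scored; control set: plate-wise positive and negative controls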
RGS4 inh: RGS4 inhibitors, primary screen, cell-based, HEK293 M3R inducible RGS4, calcium flux | Fluo-4 calcium flux; stronger effect = higher value; triggered by carbachol at its EC20 | B-score at 10 µM | 310,000 tested, 0.45% active | Regulator of G-protein signaling 4 (Homo sapiens), P49798;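 active = B-score, a plate-corrected calcium signal, over three deviations above library mean, with baseline fluorescence within five deviations of library mean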;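 also: RGS4 expression induced by doxycycline in cells with stable M3 receptor; B-score is computed from the integrated fluorescence ratio over baseline after carbachol; higher B-score means a larger calcium signal and so more RGS4 inhibition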
Target sequence (P49798 whole entry, looked up): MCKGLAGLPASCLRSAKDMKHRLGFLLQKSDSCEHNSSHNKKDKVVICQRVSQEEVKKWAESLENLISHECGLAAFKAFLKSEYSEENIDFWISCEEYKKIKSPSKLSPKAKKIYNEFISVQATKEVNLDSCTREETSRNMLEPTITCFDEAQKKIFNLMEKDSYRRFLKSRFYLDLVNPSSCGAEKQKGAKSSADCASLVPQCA
MrgX1 allo act: positive allosteric modulators of MrgX1, primary screen, HEK293 cells, Fluo-4 calcium flux. 310,000 tested, 0.63% active. Mas-related G-protein coupled receptor member X1 (Homo sapiens), Q96LB2. FDSS; stronger effect = higher value. B-score at 10 µM;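 active = plate-corrected calcium response at least 3 library SD above typical, normal starting fluorescence, not activating the receptor alone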;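 also: compound read alongside a low EC10 to EC30 dose of BAM8-22 agonist; peak minus trough fluorescence over baseline measured at the second addition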
MrgX1 antagonist: antagonists of human MrgX1 receptor, primary screen, HEK293 cells, Fluo-4 calcium flux. B-score at 10 µM. 310,000 tested, 1.3% active. BAM8-22 antagonism; stronger effect = lower value. Mas-related G-protein coupled receptor member X1 (Homo sapiens), Q96LB2;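 active = calcium-response B-score plate-corrected more than 3 library SD below zero, starting fluorescence within 5 deviations, no agonist response on first addition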;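 also: peak minus trough fluorescence over baseline after final BAM8-22 challenge near maximal dose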
RGS4 inh valid: enhanced carbachol calcium response, M3R/RGS4 cells, RGS4 inhibitor project, cell-based, validation screen, HEK293 M3R/RGS4, calcium flux. shares compounds with RGS4 inh. carbachol calcium Fluo-4 fluorescence; carbachol added at its EC20; 0 = buffer wells, 100 = carbachol control. calcium response, % at 10 µM. 1,700 tested, 65% active. AID 492999, 2010;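 active = duplicate-averaged calcium response above the buffer-only control mean plus 5 SD of those controls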;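 also: integrated fluorescence ratio F max minus min over baseline F0; higher response in RGS4-induced cells means RGS4 inhibition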
M3R Ca ctr: carbachol calcium response in non-induced M3R cells, confirmation, counter-screen for RGS4 inhibitor project, cell-based, HEK293 M3R; shares compounds with RGS4 inh; carbachol calcium Fluo-4; submaximal (EC20) carbachol stimulus; buffer wells 0%, carbachol control wells 100%; activity (percent), % at 10 µM; 1,900 tested, 20% active; call rule not given here;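 also: RGS4 induction absent so cells express M3R without RGS4; higher means more calcium signal and flags a non-specific hit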
RGS4 inh ctr2: second counter-screen for RGS4 inhibitors: non-induced cells without carbachol. shares compounds with RGS4 inh. HEK293 M3R/RGS4 non-induced, Fluo-4 calcium, no carbachol; normalised: buffer wells 0%, carbachol wells 100%. calcium response (agonist-mode artifact), % at 10 µM. 1,900 tested, 22% active. AID 493001;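 active = duplicate-averaged calcium rise in uninduced cells above buffer wells' mean plus 5 SD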
* hit, by the source's call; i = inactive; nt = no result shown.

SMILES | RGS4 act | MrgX1 ag | RGS4 inh | MrgX1 allo act | MrgX1 antagonist | RGS4 inh valid | M3R Ca ctr | RGS4 inh ctr2
CC1(C)CC(=O)C2=C(C1)Nc1ccccc1S2 | i | i | i | i | i | nt | nt | nt
COc1cc(NC(=S)N2CCCCC2C)cc(OC)c1OC (configuration not stated) | i | i | i | i | i | nt | nt | nt
O=C1NC(c2ccc(-c3ccccc3[N+](=O)[O-])o2)C(C(=O)c2ccc(F)cc2)C(O)(C(F)(F)F)N1 (configuration not stated) | i | i | i | i | i | nt | 32%* | 7.5%*
O=C1Nc2ccc(Br)cc2/C1=C/C(=O)c1ccc2c(c1)OCO2 | i | i | 6.1* | i | -5* | i | 41%* | i
O=C1ON=C(c2cccc([N+](=O)[O-])c2)/C1=C/c1ccc(O)cc1 | i | i | 16* | i | i | 44%* | i | 29%*
COc1cc(/C=C2/C(=O)NN(c3ccc(F)cc3)C2=O)cc(Cl)c1O | i | 30* | 6.2* | i | i | 14%* | 35%* | 18%*
CCN(CCO)c1nc(SC)nc2c1sc1nc(-c3ccco3)c3c(c12)CCC3 | i | i | i | i | i | i | i | i
CCN(CC)CCN(C(=O)c1ccc2c(c1)CCCC2)c1nc2cc(OC)c(OC)cc2s1 | i | i | 5.3* | i | i | i | i | i
Nc1nc(Nc2ccccc2)nc2c1ncn2[C@@H]1O[C@H](CO)[C@@H](O)[C@H]1O | i | i | 6.2* | 6.5* | i | 24%* | i | 357%*
O=C(NC1CCCCC1)c1ccc(S(=O)(=O)c2ccccc2)cc1 | i | i | i | i | i | nt | nt | nt
CSc1c(C#N)c(N)c(C#N)c2c1COC(C)(C)C2 | i | i | 5.8* | i | i | 5.5%* | i | i
Cc1ccc(-c2nnn(CC(=O)N(c3ccc(F)cc3)C(C(=O)NC3CCCC3)c3ccco3)n2)o1 (configuration not stated) | i | i | i | i | i | nt | nt | nt
O=C1C=CC(=O)N1c1ccc(O)cc1 | i | i | 14* | i | i | 75%* | 72%* | 14%*
O=C(Nc1ccc2c(c1)OCCO2)c1cccnc1Oc1ccc(Cl)cc1 | i | i | i | i | i | i | i | i
COC(=O)c1cc(=O)n(CCc2ccc(OC)c(OC)c2)c(=Nc2ccc(F)c(Cl)c2)s1 | i | i | 5.4* | i | i | 13%* | i | 10%*
CCc1ccccc1NC(=O)CSc1nc(-c2ccccc2)nn1C(=O)c1cccc([N+](=O)[O-])c1 | i | i | i | i | i | nt | nt | nt
Cc1cc2nc(C(C)(C)C)cc(N)n2n1 | i | i | i | i | i | nt | nt | nt
Cc1ccc(-c2nn(-c3ccccc3)cc2/C=N/n2c(-c3ccncc3)n[nH]c2=S)cc1 | i | i | i | i | i | i | i | i
OC(CN1CCN(c2ccccn2)CC1)Cn1c2ccc(Cl)cc2c2cc(Cl)ccc21 (configuration not stated) | i | i | i | i | i | nt | nt | nt
CCc1cc(-c2[nH]ncc2-c2ccc([N+](=O)[O-])cc2)c(O)cc1OC | i | i | 12* | 26* | i | 34%* | i | i
CCOC(=O)c1ccc(S(=O)(=O)N2CCN(c3ccccn3)CC2)cc1 | i | i | i | i | i | nt | nt | nt
CCC1=NN(C(=O)c2ccccc2O)C(O)(c2ccccc2)C1 (configuration not stated) | i | i | i | i | i | nt | nt | nt
CCOc1ccccc1NC(=O)CN1CCCCCC1 | i | i | i | i | i | nt | nt | nt
COCCCNC(=S)N(CCO)Cc1cc2cc3c(cc2[nH]c1=O)OCCO3 | i | i | 5.2* | i | i | i | i | i
Cn1c(CNC(=O)CNC(=O)c2cccc(F)c2)cc(=O)n(C)c1=O | i | i | i | i | i | nt | nt | nt
SMILES | RGS4 act | MrgX1 ag | RGS4 inh | MrgX1 allo act | MrgX1 antagonist | RGS4 inh valid | M3R Ca ctr | RGS4 inh ctr2
CCOC(=O)c1nn(-c2ccccc2Cl)c(=O)cc1OCC(=O)Nc1cccc(OC)c1 | i | i | i | i | i | nt | nt | nt
Cc1cc(C)n(CC(=O)N/N=C/c2ccc([N+](=O)[O-])s2)n1 | i | i | i | i | i | nt | nt | nt
Cc1nn(Cc2ccccc2Cl)c2sc(C(=O)Nc3nccs3)cc12 | i | i | i | i | i | nt | nt | nt
Cc1cc2ccccn2c1C(=O)c1ccccc1F | i | i | i | i | i | nt | nt | nt
COc1ccc(NC(=O)C2=C(C)Nc3ncnn3C2c2ccccc2C(F)(F)F)c(OC)c1 (configuration not stated) | nt | i | nt | i | i | nt | nt | nt
CCOc1ccc(S(=O)(=O)n2nnc3ccccc32)cc1C(C)C | i | i | i | i | i | nt | nt | nt
CCOC(=O)[C@@H]1[C@H]2COc3ccccc3[C@H]2N2C(=O)N(c3ccc(Cl)cc3)C(=O)[C@@]12C | i | i | 6* | i | i | 16%* | i | i
Cc1ccc(C(=O)NCCCN2CCN(CCCNC(=O)c3ccc(C)cc3)CC2)cc1 | i | i | i | i | i | nt | nt | nt
COc1cc2c(cc1OC)C(c1ccc(Br)cc1)NC(=O)C2 (configuration not stated) | i | i | i | i | i | nt | nt | nt
N#Cc1c(-c2ccccc2)c(-c2ccccc2)nn(CC(=O)NNC(=O)Nc2ccc(Cl)c(Cl)c2)c1=O | i | i | 6.5* | i | i | 28%* | i | i
CCc1cc2c3c(c(=O)oc2cc1OC(C)C(=O)O)CCCC3 (configuration not stated) | i | i | i | i | i | nt | nt | nt
N#C/C(=C\c1cccs1)C(=O)c1ccccc1Cl | i | i | 18* | i | i | 56%* | i | 8.5%*
COc1ccc(-n2c(-c3ccc(Cl)cc3)c[n+]3c2CCc2ccccc2-3)cc1 | i | i | i | i | i | nt | nt | nt
Cc1ccc(-c2c(C(=O)N/N=C/c3ccc(OC(C)C)cc3)nnn2-c2nonc2N)cc1 | i | i | 9* | i | i | 28%* | 43%* | i
